Source: ChEMBL document CHEMBL2385032, “Dual-functional abeo-taxane derivatives destabilizing microtubule equilibrium and inhibiting NF-κB activation” (2013)
One block for each molecule: values may come before it. Calls of active or inactive are those of the source. No cut-off for these calls is given here.

Assays:
Tubulin (Homo sapiens) [1] = target: T1, Tubulin (Homo sapiens) (UniProt P68371+Q9H4B7+P0DPH7+P68366+Q13509+Q71U36+P04350+Q3ZCM7+P07437+P68363+Q9BQE3+Q6PEY2+Q13885+Q9BVA1+Q9BUF5); test: Induction of tubulin (unknown origin) polymerization at 3 uM by fluorescence assay; assay type: protein-complex assay
Outline: (§1)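 Cell-free tubulin polymerization kit; tubulin mixed with DMSO control, 500 μM CaCl2, 3 μM paclitaxel or test compounds at 15 or 30 μM; polymerization followed kinetically by fluorescence, excitation 340 nm, emission 420 nm, in a temperature-regulated fluorimeter. Three independent experiments in triplicate.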

T47D = test: Cytotoxicity against human T47D cells; assay type: functional
Outline: (§2)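 NCI-60 human tumor cell line screen run by standard NCI protocol: single-dose prescreen at 10 μM, then multi-dose testing of compounds giving over 50% growth inhibition; GI50 = concentration for 50% growth inhibition.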

LOX IMVI = test: Cytotoxicity against human LOXIMVI cells; assay type: functional
HCT-116 [2] = test: Cytotoxicity against human HCT116 cells; assay type: functional; outline: as §2
DU-145 = test: Cytotoxicity against human DU145 cells; assay type: functional; outline: as §2
SNB-19 = test: Cytotoxicity against human SNB19 cells; assay type: functional; outline: as §2
MOLT-4 = test: Cytotoxicity against human MOLT4 cells; assay type: functional; outline: as §2
RXF 393 = test: Cytotoxicity against human RXF393 cells; assay type: functional; outline: as §2
NCI-H322M = test: Cytotoxicity against human NCI-H322M cells; assay type: functional; outline: as §2
PC-3 = test: Induction of microtubule polymerization in human PC3 cells assessed as bundled sheet like pattern at 200 nM after 24 hrs by DAPI staining-based immunofluorescence microscopic analysis; assay type: cell-based
Outline: (§3)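 PC-3 cells grown on chamber slides 36 h, then treated 24 h (test agents 2, 5 or 10 μM; reference agents 200 nM); fixed in 4% paraformaldehyde, permeabilized with 0.5% Triton X-100, stained with anti-α-tubulin monoclonal plus FITC secondary and DAPI for nuclei; spindle and microtubule morphology by fluorescence microscopy.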

OVCAR-3 = test: Cytotoxicity against human OVCAR3 cells; assay type: functional; outline: as §2
HCT-116 [3] = test: Cell cycle arrest in human HCT116 cells assessed as accumulation at G2/M phase at 1 uM after 12 hrs by propidium iodide staining-based FACS analysis (reference value: 20.40 to 22.32 %); assay type: functional
HCT-116 [4] = test: Cell cycle arrest in human HCT116 cells assessed as accumulation at G2/M phase after 12 hrs by propidium iodide staining-based FACS analysis; assay type: functional
HEK-293T [5] = test: Inhibition of TNF-alpha induced NF-kapppaB activation in HEK293T cells at 2.50 uM incubated 1 hr prior to TNF-alpha addition measured after 18 hrs by luciferase reporter gene assay; assay type: cell-based; settings: Homo sapiens
Outline: (§4)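 HEK 293T cells transiently transfected 12 h with pNFκB-luc and pRL-TK, pretreated 1 h with compound (0.31–2.50 μM) or DMSO, then stimulated with TNF-α 25 ng/mL for 18 h; firefly and Renilla luciferase read by dual-luciferase assay. Data from one of three independent experiments.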

HCT-116 [6] = test: Cell cycle arrest in human HCT116 cells assessed as reduction in G0/G1 phase after 12 hrs by propidium iodide staining-based FACS analysis; assay type: functional
HEK-293T [7] = test: Inhibition of TNF-alpha induced NF-kapppaB activation in HEK293T cells incubated 1 hr prior to TNF-alpha addition measured after 18 hrs by luciferase reporter gene assay; assay type: cell-based; settings: Homo sapiens; outline: as §4
Homo sapiens [8] = species: Homo sapiens; test: Induction of microtubule depolymerization in human PC3 interphase cells at 5 uM after 24 hrs by DAPI staining-based immunofluorescence microscopic analysis; assay type: cell-based; outline: as §3
Homo sapiens [9] = species: Homo sapiens; test: Induction of microtubule depolymerization in human PC3 mitotic cells assessed as abnormal spindles at 5 uM after 24 hrs by DAPI staining-based immunofluorescence microscopic analysis; assay type: cell-based; outline: as §3
HCT-116 [10] = test: Induction of apoptosis in human HCT116 cells assessed as early apoptotic cells at 2 uM after 24 hrs by AnnexinV-FITC/PI staining-based flow cytometry (reference value: 2.17 %); assay type: functional
Tubulin (Homo sapiens) [11] = target: T1, Tubulin (Homo sapiens); test: Inhibition of tubulin (unknown origin) polymerization assessed as destabilization of microtubule at 15 uM by fluorescence assay; assay type: protein-complex assay; outline: as §1
HCT-116 [12] = test: Induction of apoptosis in human HCT116 cells at 1 uM after 24 hrs by AnnexinV-FITC/PI staining-based flow cytometry; assay type: functional
HCT-116 [13] = test: Induction of apoptosis in human HCT116 cells assessed as late apoptotic cells at 1 uM after 24 hrs by AnnexinV-FITC/PI staining-based flow cytometry (reference value: 2.53 %); assay type: functional
HCT-116 [14] = test: Cell cycle arrest in human HCT116 cells assessed as accumulation at S phase at 2 uM after 12 hrs by propidium iodide staining-based FACS analysis (reference value: 20.48 to 23.62 %); assay type: functional
HEK-293T [15] = test: Inhibition of TNF-alpha induced NF-kapppaB activation in HEK293T cells at 1.25 uM incubated 1 hr prior to TNF-alpha addition measured after 18 hrs by luciferase reporter gene assay; assay type: cell-based; settings: Homo sapiens; outline: as §4
HCT-116 [16] = test: Cell cycle arrest in human HCT116 cells assessed as accumulation at G0/G1 phase at 1 uM after 12 hrs by propidium iodide staining-based FACS analysis (reference value: 54.63 to 55.88 %); assay type: functional
HCT-116 [17] = test: Cell cycle arrest in human HCT116 cells assessed as accumulation at G0/G1 phase at 2 uM after 12 hrs by propidium iodide staining-based FACS analysis (reference value: 54.63 to 55.88 %); assay type: functional
HEK-293T [18] = test: Inhibition of TNF-alpha induced NF-kapppaB activation in HEK293T cells at 0.62 uM incubated 1 hr prior to TNF-alpha addition measured after 18 hrs by luciferase reporter gene assay; assay type: cell-based; settings: Homo sapiens; outline: as §4
HCT-116 [19] = test: Induction of apoptosis in human HCT116 cells assessed as early apoptotic cells at 1 uM after 24 hrs by AnnexinV-FITC/PI staining-based flow cytometry (reference value: 2.17 %); assay type: functional
HCT-116 [20] = test: Induction of apoptosis in human HCT116 cells at 2 uM after 24 hrs by AnnexinV-FITC/PI staining-based flow cytometry; assay type: functional
HCT-116 [21] = test: Induction of apoptosis in human HCT116 cells after 24 hrs by AnnexinV-FITC/PI staining-based flow cytometry; assay type: functional, cell-based
HCT-116 [22] = test: Cell cycle arrest in human HCT116 cells assessed as accumulation at S phase at 1 uM after 12 hrs by propidium iodide staining-based FACS analysis (reference value: 20.48 to 23.62 %); assay type: functional
HCT-116 [23] = test: Induction of apoptosis in human HCT116 cells assessed as late apoptotic cells at 2 uM after 24 hrs by AnnexinV-FITC/PI staining-based flow cytometry (reference value: 2.53 %); assay type: functional
Tubulin (Homo sapiens) [24] = target: T1, Tubulin (Homo sapiens); test: Induction of tubulin (unknown origin) polymerization at 30 uM by fluorescence assay; assay type: protein-complex assay; outline: as §1
HEK-293T [25] = test: Inhibition of TNF-alpha induced NF-kapppaB activation in HEK293T cells at 1.25 to 5 uM incubated 1 hr prior to TNF-alpha addition measured after 18 hrs by luciferase reporter gene assay; assay type: cell-based; settings: Homo sapiens

Activity (Tubulin (Homo sapiens) [1]): Active
SMILES: CC(=O)O[C@H]1C(=O)[C@@]2(C)[C@H]([C@H](OC(=O)c3ccccc3)[C@]3(O)C[C@H](OC(=O)[C@H](O)[C@@H](NC(=O)c4ccccc4)c4ccccc4)C(C)=C1C3(C)C)[C@]1(OC(C)=O)CO[C@@H]1C[C@@H]2O [PACLITAXEL]
GI50 (T47D): 10 nM
GI50 (LOX IMVI): 16 nM
GI50 (HCT-116 [2]): 10 nM
GI50 (DU-145): 32 nM
GI50 (SNB-19): 40 nM
GI50 (MOLT-4): 32 nM
GI50 (RXF 393): 50 nM
GI50 (NCI-H322M): 50 nM
Activity (PC-3): Active
GI50 (OVCAR-3): 20 nM

inhibition (Tubulin (Homo sapiens) [11]): Active
SMILES: C=C1C(=O)C[C@H](OC(C)=O)[C@@]2(C)[C@@H](OC(C)=O)[C@H](OC(=O)c3ccccc3)C3=C(C)[C@@H](OC(=O)[C@H](O)[C@@H](NC(=O)OC(C)(C)C)c4ccccc4)C[C@@]3(C(C)(C)O)[C@@H](OC(C)=O)[C@H]12
Activity (HCT-116 [3]): 26.14%
Activity (HCT-116 [4]): Dose-dependent effect
inhibition (HEK-293T [5]): 28%
Activity (HCT-116 [6]): Dose-dependent effect
inhibition (HEK-293T [7]): Dose-dependent effect
Activity (Homo sapiens [8]): Active
Activity (Homo sapiens [9]): Active
Activity (HCT-116 [10]): 5.72%
GI50 (T47D): 1880 nM
Activity (HCT-116 [12]): 4.93%
GI50 (LOX IMVI): 1700 nM
Activity (HCT-116 [13]): 5.24%
GI50 (HCT-116 [2]): 1120 nM
Activity (HCT-116 [14]): 16.39%
GI50 (DU-145): 1890 nM
inhibition (HEK-293T [15]): 12%
Activity (HCT-116 [16]): 51.25%
Activity (HCT-116 [17]): 50.3%
inhibition (HEK-293T [18]): 9%
GI50 (SNB-19): 27500 nM
Activity (HCT-116 [19]): 3.3%
Activity (HCT-116 [20]): 19.87%
Activity (HCT-116 [21]): Dose-dependent effect
Activity (HCT-116 [22]): 20.48%
GI50 (RXF 393): 1330 nM
GI50 (NCI-H322M): 18800 nM
Activity (HCT-116 [23]): 14.64%
GI50 (OVCAR-3): 1690 nM

SMILES: C=C1C(=O)C=C[C@@]2(C)[C@@H](OC(C)=O)[C@H](OC(=O)c3ccccc3)C3=C(C)[C@@H](OC(=O)[C@H](O)[C@@H](NC(=O)OC(C)(C)C)c4ccccc4)C[C@@]3(C(C)(C)O)[C@@H](OC(C)=O)[C@H]12
GI50 (T47D): 4780 nM
GI50 (LOX IMVI): 2200 nM
GI50 (HCT-116 [2]): 1870 nM
GI50 (DU-145): 6050 nM
GI50 (SNB-19): > 100000 nM
GI50 (MOLT-4): 3780 nM
GI50 (RXF 393): 2080 nM
GI50 (NCI-H322M): 24600 nM
GI50 (OVCAR-3): 3190 nM

Activity (Tubulin (Homo sapiens) [24]): Active
SMILES: CC(=O)O[C@H]1C[C@H]2OC[C@@]2(OC(C)=O)[C@H]2[C@H](OC(C)=O)[C@]3(C(C)(C)O)C[C@H](OC(=O)[C@H](O)[C@@H](NC(=O)OC(C)(C)C)c4ccccc4)C(C)=C3[C@@H](OC(=O)c3ccccc3)[C@H](OC(C)=O)[C@]12C
inhibition (HEK-293T [25]): inactive
GI50 (T47D): 38900 nM
GI50 (LOX IMVI): 21400 nM
GI50 (HCT-116 [2]): 16200 nM
GI50 (DU-145): 21400 nM
GI50 (SNB-19): 33100 nM
GI50 (MOLT-4): 42700 nM
GI50 (RXF 393): 12600 nM
GI50 (NCI-H322M): 50100 nM
GI50 (OVCAR-3): 15500 nM
